These results are taken from ChEMBL document CHEMBL3526048, “In vitro metabolism of rivoglitazone, a novel peroxisome proliferator-activated receptor γ agonist, in rat, monkey, and human liver microsomes and freshly isolated hepatocytes” (Drug Metab Dispos, 2011).

Data set [1] has as its system Liver microsome. Briefly: Drug metabolism in Sprague-Dawley rat liver microsomes assessed as formation of 2-mercapto-3-(4-((6-methoxy-1-methyl-1H-benzo[d]imidazol-2-yl)methoxy)phenyl)propanamide at 20 uM after 2 hrs by radio-HPLC/LC-MS/MS analysis in presence of NADPH-generating system and NADPH-generating system/SAM. The format is ADME. (In general: Microsomes from liver hold many membrane-bound enzymes, among them those of drug oxidation.)

Data set [2] is described as follows: Drug metabolism in cynomolgus monkey liver microsomes assessed as formation of 2-mercapto-3-(4-((6-methoxy-1-methyl-1H-benzo[d]imidazol-2-yl)methoxy)phenyl)propanamide at 20 uM after 2 hrs by radio-HPLC/LC-MS/MS analysis in presence of NADPH-generating system and NADPH-generating system/SAM. The format is ADME, Macaca fascicularis.
In data set [3] the target is T1, UDP-glucuronosyltransferase 1A7 (Homo sapiens, UniProt Q9HAW7).
T1 sequence (Q9HAW7 whole entry): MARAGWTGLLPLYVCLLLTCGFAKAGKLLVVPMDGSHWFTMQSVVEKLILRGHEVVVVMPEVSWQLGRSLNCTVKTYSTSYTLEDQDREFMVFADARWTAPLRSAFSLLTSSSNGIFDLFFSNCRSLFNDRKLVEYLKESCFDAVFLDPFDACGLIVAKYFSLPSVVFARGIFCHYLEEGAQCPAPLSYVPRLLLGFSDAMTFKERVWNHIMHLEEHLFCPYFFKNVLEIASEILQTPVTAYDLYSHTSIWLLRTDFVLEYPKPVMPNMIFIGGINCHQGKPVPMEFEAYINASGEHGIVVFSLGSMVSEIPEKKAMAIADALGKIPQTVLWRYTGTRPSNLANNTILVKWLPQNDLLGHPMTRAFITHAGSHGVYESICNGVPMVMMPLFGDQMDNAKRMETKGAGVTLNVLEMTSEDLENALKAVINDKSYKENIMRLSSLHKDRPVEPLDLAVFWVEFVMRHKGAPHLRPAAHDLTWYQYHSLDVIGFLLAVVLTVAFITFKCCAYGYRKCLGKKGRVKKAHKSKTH
Nature of the data set: Activity of human UGT1A7 expressed in microsomes isolated from baculovirus infected insect cell assessed as enzyme-mediated 2-mercapto-3-(4-((6-methoxy-1-methyl-1H-benzo[d]imidazol-2-yl)methoxy)phenyl)propanoic acid formation at 20 uM after 4 hrs by radio-HPLC/LC-MS/MS analysis in presence of UDPGA. The format is ADME.

Data set [4] deals with T2, Cytochrome P450 1A2 (Homo sapiens, UniProt P05177).
T2 sequence (P05177 whole entry): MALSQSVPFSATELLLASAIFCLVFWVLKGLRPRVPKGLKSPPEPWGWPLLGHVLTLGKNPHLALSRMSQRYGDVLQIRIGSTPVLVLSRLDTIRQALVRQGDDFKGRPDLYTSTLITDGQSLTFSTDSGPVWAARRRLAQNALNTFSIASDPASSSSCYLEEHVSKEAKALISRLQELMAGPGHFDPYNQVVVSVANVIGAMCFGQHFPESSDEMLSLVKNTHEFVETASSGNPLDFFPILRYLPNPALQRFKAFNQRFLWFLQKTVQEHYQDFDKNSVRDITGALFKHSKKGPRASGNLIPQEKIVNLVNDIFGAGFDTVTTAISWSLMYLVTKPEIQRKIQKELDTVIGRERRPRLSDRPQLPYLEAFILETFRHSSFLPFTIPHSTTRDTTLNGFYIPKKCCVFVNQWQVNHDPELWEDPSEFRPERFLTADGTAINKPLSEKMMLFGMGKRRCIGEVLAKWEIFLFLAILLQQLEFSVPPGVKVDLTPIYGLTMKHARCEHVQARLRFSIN
Nature of the data set: Activity of human CYP1A2 expressed in microsomes isolated from baculovirus infected insect cell assessed as enzyme-mediated (2S,3S,4S,5R,6R)-6-((1-carboxy-2-(4-((6-methoxy-1-methyl-1H-benzo[d]imidazol-2-yl)methoxy)phenyl)ethylthio)carbonylamino)-3,4,5-trihydroxytetrahydro-2H-pyran-2-carboxylic acid formation at 20 uM after 2 hrs by radio-HPLC/LC-MS/MS analysis in presence of NADPH-generating system/SAM. The class given is ADME.

The nature of data set [5]: Drug metabolism in cynomolgus monkey liver microsomes assessed as formation of 2-amino-3-((1-carboxy-2-(4-((6-methoxy-1-methyl-1H-benzo[d]imidazol-2-yl)methoxy)phenyl)ethyl)disulfanyl)propanoic acid at 20 uM by radio-HPLC/LC-MS/MS analysis. The format is ADME, Macaca fascicularis.
The target in data set [6] is Cytochrome P450 3A4 (Homo sapiens, UniProt P08684). Briefly: Activity of human CYP3A4 expressed in microsomes isolated from baculovirus infected insect cell assessed as enzyme-mediated 5-(4-((6-hydroxy-1-methyl-1H-benzo[d]imidazol-2-yl)methoxy)benzyl)thiazolidine-2,4-dione formation at 20 uM after 2 hrs by radio-HPLC/LC-MS/MS analysis in presence of NADPH-generating system and NADPH-generating system/SAM. The format is ADME.
Sequence of Cytochrome P450 3A4 (P08684 whole entry): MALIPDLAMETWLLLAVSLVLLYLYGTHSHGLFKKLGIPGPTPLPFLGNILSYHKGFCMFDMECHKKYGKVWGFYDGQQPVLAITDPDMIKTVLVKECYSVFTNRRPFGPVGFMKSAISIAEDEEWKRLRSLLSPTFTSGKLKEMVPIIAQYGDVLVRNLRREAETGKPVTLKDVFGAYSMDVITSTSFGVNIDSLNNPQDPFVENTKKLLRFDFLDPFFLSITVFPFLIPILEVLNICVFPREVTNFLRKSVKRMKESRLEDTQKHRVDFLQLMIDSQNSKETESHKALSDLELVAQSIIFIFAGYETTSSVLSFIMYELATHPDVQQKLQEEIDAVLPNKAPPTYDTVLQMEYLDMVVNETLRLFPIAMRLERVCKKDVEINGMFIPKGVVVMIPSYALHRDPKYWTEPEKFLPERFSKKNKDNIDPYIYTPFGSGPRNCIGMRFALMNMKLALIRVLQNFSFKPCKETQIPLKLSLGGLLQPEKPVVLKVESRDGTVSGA

Data set [7] addresses Cytochrome P450 2C19 (Homo sapiens, UniProt P33261). Briefly: Activity of human CYP2C19 expressed in microsomes isolated from baculovirus infected insect cell assessed as enzyme-mediated (2S,3S,4S,5R,6R)-6-((1-carboxy-2-(4-((6-methoxy-1-methyl-1H-benzo[d]imidazol-2-yl)methoxy)phenyl)ethylthio)carbonylamino)-3,4,5-trihydroxytetrahydro-2H-pyran-2-carboxylic acid formation at 20 uM after 2 hrs by radio-HPLC/LC-MS/MS analysis in presence of NADPH-generating system/SAM. The class given is ADME.

Data set [8] concerns the target T3, UDP-glucuronosyltransferase 1A10 (Homo sapiens, UniProt Q9HAW8).
T3 sequence (Q9HAW8 whole entry): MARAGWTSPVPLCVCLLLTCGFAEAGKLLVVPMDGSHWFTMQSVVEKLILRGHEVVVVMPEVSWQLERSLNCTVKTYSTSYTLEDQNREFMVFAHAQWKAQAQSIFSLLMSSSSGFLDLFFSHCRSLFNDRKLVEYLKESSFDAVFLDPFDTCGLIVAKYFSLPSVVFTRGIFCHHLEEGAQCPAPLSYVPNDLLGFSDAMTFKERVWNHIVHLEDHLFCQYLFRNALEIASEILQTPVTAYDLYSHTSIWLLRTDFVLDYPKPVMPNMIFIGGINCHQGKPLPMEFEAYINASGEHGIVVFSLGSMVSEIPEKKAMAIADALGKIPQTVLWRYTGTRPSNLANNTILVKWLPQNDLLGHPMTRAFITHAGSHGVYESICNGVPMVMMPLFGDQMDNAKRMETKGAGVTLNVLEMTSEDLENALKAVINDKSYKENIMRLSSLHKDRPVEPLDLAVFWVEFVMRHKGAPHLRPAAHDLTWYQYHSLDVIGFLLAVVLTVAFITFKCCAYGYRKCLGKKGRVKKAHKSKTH
Nature of the data set: Activity of human UGT1A10 expressed in microsomes isolated from baculovirus infected insect cell assessed as enzyme-mediated (2S,3S,4S,5R,6R)-3,4,5-trihydroxy-6-(5-(4-((6-methoxy-1-methyl-1H-benzo[d]imidazol-2-yl)methoxy)benzyl)-2,4-dioxothiazolidin-3-yl)tetrahydro-2H-pyran-2-carboxylic acid formation at 20 uM after 4 hrs by radio-HPLC/LC-MS/MS analysis in presence of UDPGA. The format is ADME. The method in brief: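 Alamethicin (50 μg/mg protein, 15 min on ice) pretreated expressed human UGT microsomes (1 mg/ml protein) from baculovirus-infected insect cells. Incubation with [¹⁴C]rivoglitazone (20 μM) in 100 mM Tris-HCl (pH 7.5) with 10 mM MgCl₂, started by 5 mM UDPGA, 4 h at 37°C with shaking. UGT insect-cell control supersomes were run alongside. Acetonitrile stop, concentrated supernatant analysed by radio-HPLC, LC-MS and LC-MS/MS.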

Each structure is given as a SMILES string.

Sequence of Cytochrome P450 2C19 (P33261 whole entry): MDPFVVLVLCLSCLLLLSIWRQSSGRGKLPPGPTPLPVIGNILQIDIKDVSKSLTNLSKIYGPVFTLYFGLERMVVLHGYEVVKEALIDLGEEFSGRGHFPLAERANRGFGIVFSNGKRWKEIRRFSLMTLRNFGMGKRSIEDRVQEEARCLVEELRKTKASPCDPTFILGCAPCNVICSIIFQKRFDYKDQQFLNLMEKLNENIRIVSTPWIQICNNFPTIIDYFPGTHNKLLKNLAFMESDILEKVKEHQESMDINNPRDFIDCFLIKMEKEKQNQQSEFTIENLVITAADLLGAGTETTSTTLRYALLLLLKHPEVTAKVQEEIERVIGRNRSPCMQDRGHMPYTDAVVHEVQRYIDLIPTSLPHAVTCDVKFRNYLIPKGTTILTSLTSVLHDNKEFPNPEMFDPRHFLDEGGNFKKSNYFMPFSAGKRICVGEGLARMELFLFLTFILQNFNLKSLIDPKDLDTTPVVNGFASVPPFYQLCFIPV

Regarding `COc1ccc2nc(COc3ccc(C[14CH]4SC(=O)NC4=O)cc3)n(C)c2c1.Cl` (racemic), the Drug metabolism result in data set [1] is on record as “metabolite_detected”; in data set [2], “metabolite_detected”; in data set [3] it was “metabolite_not_detected”; in data set [4], “metabolite_not_detected”; in data set [5] it was “metabolite_not_detected”; in data set [6], “metabolite_detected”. For the same molecule, the Drug metabolism result in data set [7] and in data set [8] was “metabolite_not_detected” throughout.
